The results in this text go back to the RNAGym collection of RNA variant scans (doi:10.1038/s41586-018-0170-7).

The chains are these.
B1: tRNA (parent)
chain: GUUCCGUUGGCGUAAUGGUAACGCGUCUCCCUCCUAAGGAGAAGACUGCGGGUUCGAGUCCCGUACGGAACG

The variants in this data set derive from B1. Briefly: yeast fitness, log relative to wild type (ln ratio); higher = fitter; tRNA-Arg(CCU), competitive growth, 37 C, 1 M NaCl. The essentials:
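In BY4742 missing the chromosomal gene, a combinatorial tRNA-Arg(CCU) variant library was maintained on a HIS3 centromeric plasmid. Selection ran ~6.5 generations (~26.5 h) in SC-HIS 1M NaCl at 37 °C, following 4 generations in SC-HIS at 30 °C, with three outputs per input and variant counts by 125 bp paired-end Illumina sequencing. Fitness is the natural log of a genotype's generations relative to the wild type's, with generations taken as inverse-variance-weighted, OD-scaled log2 output/input frequency.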
Take AGUCCGUUGGCGUAAUGGUAACGCGUUUCCCUCCUAAGGAGAAGAUUGCGGGUUCGAGUCCCGUAUGGGGUG [G1A U2G C27U C46U C66U A69G A70G C71U]: the “yeast fitness (ln)” value is -0.267.

For AGUCCGUUGGCGUAAUGGUAACGCGUUUCCCUCCUAAGGAGACGACUGCGGGUUCGAGUCCCGUAAGGGAUG [G1A U2G C27U A43C C66A A69G C71U], the “yeast fitness (ln)” value is -0.297. Regarding AGUCCGUUGGCGUAAUGGUAACGCGUUUCCCUCCUAAGGAGACGACUGCGGGUUCGAGUCCCGUACGGAAUG [G1A U2G C27U A43C C71U], the “yeast fitness (ln)” value is -0.16.

For the variant AGUCCGUUGGCGUAAUGGUAACGCGUUUCCCUCCUAAGGAGACGACUGCGGGUUCGAGUCCCGUAAGGGGCG [G1A U2G C27U A43C C66A A69G A70G], the “yeast fitness (ln)” value was -0.27. Next, AGUCCGUUGGCGUAAUGGUAACGCGUUUCCCUCCUAAGGAGAAGAUUGCGGGUUCGAGUCCCGUAAGGAUUG [G1A U2G C27U C46U C66A A70U C71U]: -0.185; AGUCCGUUGGCGUAAUGGUAACGCGUUUCCCUCCUAAGGAGAAGAUUGCGGGUUCGAGUCCCGUACGGGGCG [G1A U2G C27U C46U A69G A70G]: -0.21. In the case of AGUCCGUUGGCGUAAUGGUAACGCGUUUCCCUCCUAAGGAGAAGAUUGCGGGUUCGAGUCCCGUACGGGUCG [G1A U2G C27U C46U A69G A70U], the “yeast fitness (ln)” value was -0.207. Turning to AGUCCGUUGGCGUAAUGGUAACGCGUUUCCCUCCUAAGGAGAAGACUGCGGGUUCGAGUCCCGUACGGGUUG [G1A U2G C27U A69G A70U C71U], the “yeast fitness (ln)” value was -0.386. Next, AGUCCGUUGGCGUAAUGGUAACGCGUUUCCCUCCUAAGGAGAAGAUUGCGGGUUCGAGUCCCGUACGGAACG [G1A U2G C27U C46U]: -0.0532; AGUCCGUUGGCGUAAUGGUAACGCGUUUCCCUCCUAAGGAGACGAUUGCGGGUUCGAGUCCCGUAUGGAGUG [G1A U2G C27U A43C C46U C66U A70G C71U]: -0.318. Regarding AGUCCGUUGGCGUAAUGGUAACGCGUUUCCCUCCUAAGGAGAAGAUUGCGGGUUCGAGUCCCGUAUGGGUUG [G1A U2G C27U C46U C66U A69G A70U C71U], the “yeast fitness (ln)” value was -0.429. On to AGUCCGUUGGCGUAAUGGUAACGCGUUUCCCUCCUAAGGAGAAGACUGCGGGUUCGAGUCCCGUACGGGACG [G1A U2G C27U A69G], for which the “yeast fitness (ln)” value was -0.145.

As to AGUCCGUUGGCGUAAUGGUAACGCGUUUCCCUCCUAAGGAGAAGAUUGCGGGUUCGAGUCCCGUACGGAUCG [G1A U2G C27U C46U A70U], the “yeast fitness (ln)” value is -0.293. Regarding AGUCCGUUGGCGUAAUGGUAACGCGUUUCCCUCCUAAGGAGAAGAUUGCGGGUUCGAGUCCCGUACGGAGCG [G1A U2G C27U C46U A70G], the “yeast fitness (ln)” value was -0.144. For the variant AGUCCGUUGGCGUAAUGGUAACGCGUUUCCCUCCUAAGGAGACGACUGCGGGUUCGAGUCCCGUAAGGAUUG [G1A U2G C27U A43C C66A A70U C71U], the “yeast fitness (ln)” value was -0.499. As for AGUCCGUUGGCGUAAUGGUAACGCGUUUCCCUCCUAAGGAGACGACUGCGGGUUCGAGUCCCGUAAGGAAUG [G1A U2G C27U A43C C66A C71U], the figure is -0.377; as for AGUCCGUUGGCGUAAUGGUAACGCGUUUCCCUCCUAAGGAGACGAUUGCGGGUUCGAGUCCCGUAUGGAUUG [G1A U2G C27U A43C C46U C66U A70U C71U], -0.329. Take AGUCCGUUGGCGUAAUGGUAACGCGUUUCCCUCCUAAGGAGACGAUUGCGGGUUCGAGUCCCGUAAGGAAUG [G1A U2G C27U A43C C46U C66A C71U]: the “yeast fitness (ln)” value is -0.254. With AGUCCGUUGGCGUAAUGGUAACGCGUUUCCCUCCUAAGGAGACGACUGCGGGUUCGAGUCCCGUAUGGGUUG [G1A U2G C27U A43C C66U A69G A70U C71U], the “yeast fitness (ln)” value was -0.332. As for AGUCCGUUGGCGUAAUGGUAACGCGUUUCCCUCCUAAGGAGACGACUGCGGGUUCGAGUCCCGUAUGGAAUG [G1A U2G C27U A43C C66U C71U], the figure is -0.452; as for AGUCCGUUGGCGUAAUGGUAACGCGUUUCCCUCCUAAGGAGACGAUUGCGGGUUCGAGUCCCGUAUGGAGCG [G1A U2G C27U A43C C46U C66U A70G], -0.172; as for AGUCCGUUGGCGUAAUGGUAACGCGUUUCCCUCCUAAGGAGACGAUUGCGGGUUCGAGUCCCGUAUGGAUCG [G1A U2G C27U A43C C46U C66U A70U], -0.214. As for AGUCCGUUGGCGUAAUGGUAACGCGUUUCCCUCCUAAGGAGAAGAUUGCGGGUUCGAGUCCCGUAUGGAUUG [G1A U2G C27U C46U C66U A70U C71U], the “yeast fitness (ln)” value was -0.434.

AGUCCGUUGGCGUAAUGGUAACGCGUUUCCCUCCUAAGGAGACGACUGCGGGUUCGAGUCCCGUAUGGAUUG [G1A U2G C27U A43C C66U A70U C71U]: the “yeast fitness (ln)” value is -0.382. In the case of AGUCCGUUGGCGUAAUGGUAACGCGUUUCCCUCCUAAGGAGACGAUUGCGGGUUCGAGUCCCGUAUGGGAUG [G1A U2G C27U A43C C46U C66U A69G C71U], the “yeast fitness (ln)” value is -0.383. Take AGUCCGUUGGCGUAAUGGUAACGCGUUUCCCUCCUAAGGAGAAGAUUGCGGGUUCGAGUCCCGUACGGGAUG [G1A U2G C27U C46U A69G C71U]: the “yeast fitness (ln)” value was -0.206. Take AGUCCGUUGGCGUAAUGGUAACGCGUUUCCCUCCUAAGGAGAAGACUGCGGGUUCGAGUCCCGUACGGGAUG [G1A U2G C27U A69G C71U]: the “yeast fitness (ln)” value was -0.251. As for AGUCCGUUGGCGUAAUGGUAACGCGUUUCCCUCCUAAGGAGACGAUUGCGGGUUCGAGUCCCGUAUGGGUCG [G1A U2G C27U A43C C46U C66U A69G A70U], the figure is -0.462. Consider AGUCCGUUGGCGUAAUGGUAACGCGUUUCCCUCCUAAGGAGACGAUUGCGGGUUCGAGUCCCGUAUGGGGCG [G1A U2G C27U A43C C46U C66U A69G A70G], for which the “yeast fitness (ln)” value was -0.282. Next, AGUCCGUUGGCGUAAUGGUAACGCGUUUCCCUCCUAAGGAGACGAUUGCGGGUUCGAGUCCCGUAUGGGUUG [G1A U2G C27U A43C C46U C66U A69G A70U C71U]: -0.5; AGUCCGUUGGCGUAAUGGUAACGCGUUUCCCUCCUAAGGAGAAGACUGCGGGUUCGAGUCCCGUACGGGGUG [G1A U2G C27U A69G A70G C71U]: -0.241. Regarding AGUCCGUUGGCGUAAUGGUAACGCGUUUCCCUCCUAAGGAGAAGAUUGCGGGUUCGAGUCCCGUAUGGGUCG [G1A U2G C27U C46U C66U A69G A70U], the “yeast fitness (ln)” value is -0.265. AGUCCGUUGGCGUAAUGGUAACGCGUUUCCCUCCUAAGGAGAAGAUUGCGGGUUCGAGUCCCGUAUGGGGCG [G1A U2G C27U C46U C66U A69G A70G]: the “yeast fitness (ln)” value is -0.231. As to AGUCCGUUGGCGUAAUGGUAACGCGUUUCCCUCCUAAGGAGAAGAUUGCGGGUUCGAGUCCCGUAAGGGUCG [G1A U2G C27U C46U C66A A69G A70U], the “yeast fitness (ln)” value was -0.191. As to AGUCCGUUGGCGUAAUGGUAACGCGUUUCCCUCCUAAGGAGAAGAUUGCGGGUUCGAGUCCCGUAUGGAGUG [G1A U2G C27U C46U C66U A70G C71U], the “yeast fitness (ln)” value is -0.218. As for AGUCCGUUGGCGUAAUGGUAACGCGUUUCCCUCCUAAGGAGACGACUGCGGGUUCGAGUCCCGUAAGGAGCG [G1A U2G C27U A43C C66A A70G], the figure is -0.255; as for AGUCCGUUGGCGUAAUGGUAACGCGUUUCCCUCCUAAGGAGACGACUGCGGGUUCGAGUCCCGUAAGGAUCG [G1A U2G C27U A43C C66A A70U], -0.195. For the variant AGUCCGUUGGCGUAAUGGUAACGCGUUUCCCUCCUAAGGAGACGAUUGCGGGUUCGAGUCCCGUAUGGAAUG [G1A U2G C27U A43C C46U C66U C71U], the “yeast fitness (ln)” value is -0.277.
